Assays:
[1] = biological target: T1, Adenosine receptor A1 (Homo sapiens) (UniProt P30542); assay: Dissociation of [3H]N6-cyclohexyladenosine ([3H]CHA) from CHO-K1 membrane expressing human adenosine A1 receptor after treatment with allosteric enhancer at 100 uM and (R)-PIA
T1 sequence (whole entry): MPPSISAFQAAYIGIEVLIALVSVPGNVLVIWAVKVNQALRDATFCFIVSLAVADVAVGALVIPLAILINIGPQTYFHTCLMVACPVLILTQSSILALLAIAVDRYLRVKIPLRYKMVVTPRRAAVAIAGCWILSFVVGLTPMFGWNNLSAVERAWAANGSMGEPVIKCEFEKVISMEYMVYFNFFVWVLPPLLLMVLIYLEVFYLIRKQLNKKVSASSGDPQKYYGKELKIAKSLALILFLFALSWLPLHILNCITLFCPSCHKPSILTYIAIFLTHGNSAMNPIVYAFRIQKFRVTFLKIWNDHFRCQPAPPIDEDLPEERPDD

[2] = biological target: T1, Adenosine receptor A1 (Homo sapiens); assay: Inhibition of antagonist [3H]CPX binding to Adenosine A1 receptor membrane at 100 uM
Summary of the method: (§1)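 Human A1AR membranes from CHO cells were incubated with 2 nM [3H]CPX and test agent (100 μM) for 90 min at room temperature. Inhibition of equilibrium antagonist binding was then measured.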

Adenosine receptor A1 = biological target: T2, Adenosine receptor A1 (Homo sapiens, UniProt P30542); assay: Effective dose as dissociation of [3H]N6-cyclohexyladenosine ([3H]CHA) from CHO-K1 membrane after treatment with allosteric enhancer and (R)-PIA
T2 sequence (P30542 whole entry): T1 sequence (whole entry)

[3] = biological target: T1, Adenosine receptor A1 (Homo sapiens); assay: Inhibition of antagonist [3H]-CPX binding to Adenosine A1 receptor membrane at 100 uM; summary of the method: as §1

Row | Activity [1] | SMILES | other results
1 | 9.4% | Nc1sc(-c2ccccc2)c(-c2ccccc2)c1C(=O)c1cccc(Cl)c1 | 
2 | 80.4% | Nc1sc(Br)c(-c2ccc(C(F)(F)F)cc2)c1C(=O)c1ccccc1 | 
3 | 42.1% | CCOC(=O)c1c(N)sc(-c2ccccc2)c1-c1ccc(Cl)cc1 | 
4 | 19% | Cc1sc(N)c(C(=O)c2cccc(C(F)(F)F)c2)c1C | inhibition [2]: 85%
5 | 11.9% | Nc1sc(-c2ccccc2)c(-c2ccc(Cl)cc2)c1C(=O)c1cccc2ccccc12 | 
6 | 91% | Nc1sc(Br)c(-c2cccc(C(F)(F)F)c2)c1C(=O)c1ccccc1 | EC50 (Adenosine receptor A1): 6.36 µM; inhibition [3]: 29%
7 | 18.6% | Nc1sc(-c2ccccc2)c(-c2ccccc2)c1C(=O)OCc1ccccc1 | 
8 | 8% | Nc1sc(-c2ccccc2)cc1C(=O)OCc1ccccc1 | 
9 | 10.5% | Nc1sc(-c2ccccc2)c(-c2ccc(Cl)cc2)c1C(=O)c1ccc(-c2ccccc2)cc1 | 
10 | 8.1% | Cc1ccc(-c2c(-c3ccccc3)sc(N)c2C(=O)c2cccc(Cl)c2)cc1 | 
11 | 42.7% | Nc1sc(Br)c(-c2ccc(-c3ccccc3)cc2)c1C(=O)c1ccccc1 | 
12 | 8.7% | Nc1sc(-c2ccccc2)c(-c2ccc(Cl)cc2)c1C(=O)c1ccc(Cl)cc1 | 
13 | 21.8% | Nc1sc(Br)c(-c2cccc([N+](=O)[O-])c2)c1C(=O)c1ccccc1 | 
14 | 48% | Nc1sc(-c2ccccc2)c(-c2ccccc2)c1C(=O)OCc1cccc(C(F)(F)F)c1 | 
15 | 10.9% | Cc1ccc(-c2c(-c3ccccc3)sc(N)c2C(=O)c2ccc3ccccc3c2)cc1 | 
16 | 4.2% | Nc1sc(-c2ccccc2)c(-c2ccccc2)c1C(=O)c1ccc2ccccc2c1 | 

Row | Activity [1] | SMILES | other results
17 | 62.6% | Cc1ccc(-c2c(-c3ccccc3)sc(N)c2C(=O)OCc2cccc(C(F)(F)F)c2)cc1 | 
18 | 10.8% | Nc1sc(-c2ccccc2)c(-c2ccccc2)c1C(=O)c1ccc(Cl)cc1 | 
19 | 3.6% | Cc1ccc(-c2c(-c3ccccc3)sc(N)c2C(=O)c2ccc(-c3ccccc3)cc2)cc1 | 
20 | 68.3% | Nc1sc(Br)c(-c2ccc([N+](=O)[O-])cc2)c1C(=O)c1ccccc1 | 
21 | 10.7% | Nc1sc(-c2ccccc2)c(-c2ccccc2)c1C(=O)c1ccccc1 | 
22 | 14.1% | Nc1sc(-c2ccccc2)c(-c2ccccc2)c1C(=O)N(Cc1ccccc1)Cc1ccccc1 | 
23 | 26% | CCOC(=O)c1c(N)sc(Br)c1-c1cccc([N+](=O)[O-])c1 | 
24 | 5.6% | Nc1sc(-c2ccccc2)c(-c2ccc(Cl)cc2)c1C(=O)c1ccccc1 | 
25 | 20.3% | N#Cc1ccc(-c2c(Br)sc(N)c2C(=O)c2ccccc2)cc1 | 
26 | 8.4% | Cc1ccc(-c2c(-c3ccccc3)sc(N)c2C(=O)c2ccc(Cl)cc2)cc1 | 
27 | 13.4% | Cc1ccc(-c2c(-c3ccccc3)sc(N)c2C(=O)c2ccccc2)cc1 | 
28 | 1.5% | Nc1sc(-c2ccccc2)c(-c2ccccc2)c1C(=O)c1ccc(-c2ccccc2)cc1 | 
29 | 52.3% | Nc1sc(-c2ccccc2)c(-c2ccccc2)c1C(=O)c1cccc2ccccc12 | 
30 | 1.9% | Cc1ccc(-c2c(-c3ccccc3)sc(N)c2C(=O)Cc2ccccc2)cc1 | 
31 | 49.7% | Nc1sc(Br)c(-c2ccc3ccccc3c2)c1C(=O)c1ccccc1 | 

Reference: ChEMBL document CHEMBL1145033, “2-Amino-3-benzoylthiophene allosteric enhancers of A1 adenosine agonist binding: new 3, 4-, and 5-modifications” (J Med Chem, 2003)
